From ChEMBL document CHEMBL4706631, “Potent and Selective Mitogen-Activated Protein Kinase Kinase 1/2 (MEK1/2) Heterobifunctional Small-molecule Degraders” (J Med Chem, 2020)
Calls of active or inactive are those of the source. The rule behind the calls is not given here.

Columns and labels:
HT-29 [1] = experiment: Antiproliferative activity against human HT-29 cells incubated for 3 days by WST8 assay; assay type: functional; conditions: HT-29, 72 h, time 3 day
NCI-H3122 [2] = experiment: Inhibition of ERK phosphorylation in human NCI-H3122 cells at 0.3 to 3 uM and incubated for 24 hrs by Western blot analysis; assay type: cell-based; conditions: dose 0.3-3 µM
In short: (§1)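 H3122 and SU-DHL-1 cells were treated with compounds, and MEK1/2, pMEK and pERK were assessed by Western blot of lysates.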

NCI-H3122 [3] = experiment: Antiproliferative activity against human NCI-H3122 cells at 0.014 to 3.33 uM incubated for 3 days by WST8 assay; assay type: functional, cell-based; conditions: dose 0.014-3.33 µM, time 3.0 day
In short: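 NCI-H3122 cells were exposed to serial compound dilutions for 3 days, with WST-8 live-cell readout. Each concentration was run in triplicate. Student's t-test per concentration versus DMSO.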

SU-DHL-1 = experiment: Inhibition of ERK phosphorylation in human SU-DHL-1 cells at 0.3 to 3 uM and incubated for 24 hrs by Western blot analysis; assay type: cell-based; conditions: dose 0.3-3 µM; in short: as §1
HT-29 [4] = experiment: Inhibition of ERK phosphorylation in human HT-29 cells at 0.3 to 3 uM incubated for 24 hrs by Western blot analysis; assay type: cell-based; conditions: dose 0.3-3 µM
HT-29 [5] = experiment: Inhibition of colony formation in human HT-29 cells at 10 to 100 nM incubated for 10 days by crystal violet staining based assay; assay type: functional, cell-based; conditions: dose 10-100 nM, time 10.0 day
In short: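 HT-29 clonogenic assay: cells were exposed to compounds for 10 days, then fixed and stained with crystal violet. Two independent experiments.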

O=C1CCC(N2C(=O)c3cccc(NCCCCCCCCNCCCONC(=O)c4ccc(F)c(F)c4Nc4ccc(I)cc4F)c3C2=O)C(=O)N1 (stereo not given)
GI50 (HT-29 [1]): 3500 nM

Cc1ncsc1-c1ccc(CNC(=O)[C@@H]2C[C@@H](O)CN2C(=O)[C@@H](NC(=O)CCOCCOCCOCCNCCCONC(=O)c2ccc(F)c(F)c2Nc2ccc(I)cc2F)C(C)(C)C)cc1
GI50 (HT-29 [1]): 3300 nM

Cc1ncsc1-c1ccc([C@H](C)NC(=O)[C@@H]2C[C@@H](O)CN2C(=O)[C@@H](NC(=O)CCCCCCCCCNCCCCONC(=O)c2ccc(F)c(F)c2Nc2ccc(I)cc2F)C(C)(C)C)cc1
GI50 (HT-29 [1]): 55 nM

Cc1ncsc1-c1ccc(CNC(=O)[C@@H]2C[C@@H](O)CN2C(=O)[C@@H](NC(=O)COCCOCCOCCNCCCONC(=O)c2ccc(F)c(F)c2Nc2ccc(I)cc2F)C(C)(C)C)cc1
GI50 (HT-29 [1]): 1300 nM

O=C1CCC(N2C(=O)c3cccc(NCCCCCNCCCONC(=O)c4ccc(F)c(F)c4Nc4ccc(I)cc4F)c3C2=O)C(=O)N1 (stereo not given)
GI50 (HT-29 [1]): 1800 nM

O=C1CCC(N2C(=O)c3cccc(NCCCCCCCNCCCONC(=O)c4ccc(F)c(F)c4Nc4ccc(I)cc4F)c3C2=O)C(=O)N1 (stereo not given)
GI50 (HT-29 [1]): 4500 nM

Cc1ncsc1-c1ccc(CNC(=O)[C@@H]2C[C@@H](O)CN2C(=O)[C@@H](NC(=O)CCCCCNCCCONC(=O)c2ccc(F)c(F)c2Nc2ccc(I)cc2F)C(C)(C)C)cc1
GI50 (HT-29 [1]): 2100 nM

Cc1ncsc1-c1ccc(CNC(=O)[C@@H]2C[C@@H](O)CN2C(=O)[C@@H](NC(=O)CCCCCCCNCCCONC(=O)c2ccc(F)c(F)c2Nc2ccc(I)cc2F)C(C)(C)C)cc1
GI50 (HT-29 [1]): 500 nM

O=C1CCC(N2C(=O)c3cccc(NCCCCNCCCONC(=O)c4ccc(F)c(F)c4Nc4ccc(I)cc4F)c3C2=O)C(=O)N1 (stereo not given)
GI50 (HT-29 [1]): 1900 nM

Cc1ncsc1-c1ccc(CNC(=O)[C@@H]2C[C@@H](O)CN2C(=O)[C@@H](NC(=O)COCCOCCNCCCONC(=O)c2ccc(F)c(F)c2Nc2ccc(I)cc2F)C(C)(C)C)cc1
GI50 (HT-29 [1]): 1600 nM

O=C1CCC(N2C(=O)c3ccc(NCCOCCOCCOCCNCCCONC(=O)c4ccc(F)c(F)c4Nc4ccc(I)cc4F)cc3C2=O)C(=O)N1 (stereo not given)
GI50 (HT-29 [1]): 1500 nM

Cc1ncsc1-c1ccc(CNC(=O)[C@@H]2C[C@@H](O)CN2C(=O)[C@@H](NC(=O)CCOCCOCCOCCOCCNCCCONC(=O)c2ccc(F)c(F)c2Nc2ccc(I)cc2F)C(C)(C)C)cc1
GI50 (HT-29 [1]): 1700 nM

O=C1CCC(N2C(=O)c3ccc(NCCCCCCCNCCCONC(=O)c4ccc(F)c(F)c4Nc4ccc(I)cc4F)cc3C2=O)C(=O)N1 (stereo not given)
GI50 (HT-29 [1]): 500 nM

Cc1ncsc1-c1ccc([C@H](C)NC(=O)[C@@H]2C[C@@H](O)CN2C(=O)[C@@H](NC(=O)CCCCCCCCCNCCCONC(=O)c2ccc(F)c(F)c2Nc2ccc(I)cc2F)C(C)(C)C)cc1
GI50 (HT-29 [1]): 240 nM

O=C1CCC(N2C(=O)c3ccc(NCCCNCCCONC(=O)c4ccc(F)c(F)c4Nc4ccc(I)cc4F)cc3C2=O)C(=O)N1 (stereo not given)
GI50 (HT-29 [1]): 500 nM

O=C1CCC(N2C(=O)c3ccc(NCCCCCCCCNCCCONC(=O)c4ccc(F)c(F)c4Nc4ccc(I)cc4F)cc3C2=O)C(=O)N1 (stereo not given)
GI50 (HT-29 [1]): 300 nM

Cc1ncsc1-c1ccc(CNC(=O)[C@@H]2C[C@@H](O)CN2C(=O)[C@@H](NC(=O)COCCNCCCONC(=O)c2ccc(F)c(F)c2Nc2ccc(I)cc2F)C(C)(C)C)cc1
GI50 (HT-29 [1]): 4000 nM

Cc1ncsc1-c1ccc(CNC(=O)[C@@H]2C[C@@H](O)CN2C(=O)[C@@H](NC(=O)CCCNCCCONC(=O)c2ccc(F)c(F)c2Nc2ccc(I)cc2F)C(C)(C)C)cc1
GI50 (HT-29 [1]): 3100 nM

O=C1CCC(N2C(=O)c3cccc(NCCNCCCONC(=O)c4ccc(F)c(F)c4Nc4ccc(I)cc4F)c3C2=O)C(=O)N1 (stereo not given)
GI50 (HT-29 [1]): 400 nM

Cc1ncsc1-c1ccc(CNC(=O)[C@@H]2C[C@@H](O)CN2C(=O)[C@@H](NC(=O)CNCCCONC(=O)c2ccc(F)c(F)c2Nc2ccc(I)cc2F)C(C)(C)C)cc1
GI50 (HT-29 [1]): 1800 nM

Cc1ncsc1-c1ccc([C@H](C)NC(=O)[C@H]2C[C@H](O)CN2C(=O)[C@@H](NC(=O)CCCCCCCCCCN(C)CCCONC(=O)c2ccc(F)c(F)c2Nc2ccc(I)cc2F)C(C)(C)C)cc1
inhibition (NCI-H3122 [2]): inactive | Activity (NCI-H3122 [3]): inactive | inhibition (SU-DHL-1): inactive | inhibition (HT-29 [4]): inactive | inhibition (HT-29 [5]): inactive

O=C1CCC(N2C(=O)c3cccc(NCCOCCNCCCONC(=O)c4ccc(F)c(F)c4Nc4ccc(I)cc4F)c3C2=O)C(=O)N1 (stereo not given)
GI50 (HT-29 [1]): 1200 nM

Cc1ncsc1-c1ccc(CNC(=O)[C@@H]2C[C@@H](O)CN2C(=O)[C@@H](NC(=O)CCCCNCCCONC(=O)c2ccc(F)c(F)c2Nc2ccc(I)cc2F)C(C)(C)C)cc1
GI50 (HT-29 [1]): 3000 nM

Cc1ncsc1-c1ccc(CNC(=O)[C@@H]2C[C@@H](O)CN2C(=O)[C@@H](NC(=O)CCNCCCONC(=O)c2ccc(F)c(F)c2Nc2ccc(I)cc2F)C(C)(C)C)cc1
GI50 (HT-29 [1]): 5000 nM

O=C1CCC(N2C(=O)c3cccc(NCCOCCOCCOCCNCCCONC(=O)c4ccc(F)c(F)c4Nc4ccc(I)cc4F)c3C2=O)C(=O)N1 (stereo not given)
GI50 (HT-29 [1]): 800 nM

O=C1CCC(N2C(=O)c3cccc(NCCOCCOCCOCCOCCNCCCONC(=O)c4ccc(F)c(F)c4Nc4ccc(I)cc4F)c3C2=O)C(=O)N1 (stereo not given)
GI50 (HT-29 [1]): 600 nM

O=C1CCC(N2C(=O)c3cccc(NCCCNCCCONC(=O)c4ccc(F)c(F)c4Nc4ccc(I)cc4F)c3C2=O)C(=O)N1 (stereo not given)
GI50 (HT-29 [1]): 1100 nM

Cc1ncsc1-c1ccc(CNC(=O)[C@@H]2C[C@@H](O)CN2C(=O)[C@@H](NC(=O)CCOCCOCCNCCCONC(=O)c2ccc(F)c(F)c2Nc2ccc(I)cc2F)C(C)(C)C)cc1
GI50 (HT-29 [1]): 1600 nM

Cc1ncsc1-c1ccc(CNC(=O)[C@@H]2C[C@@H](O)CN2C(=O)[C@@H](NC(=O)CCCCCCCCCCNCCCONC(=O)c2ccc(F)c(F)c2Nc2ccc(I)cc2F)C(C)(C)C)cc1
GI50 (HT-29 [1]): 400 nM

O=C1CCC(N2C(=O)c3ccc(NCCOCCNCCCONC(=O)c4ccc(F)c(F)c4Nc4ccc(I)cc4F)cc3C2=O)C(=O)N1 (stereo not given)
GI50 (HT-29 [1]): 1400 nM

Cc1ncsc1-c1ccc([C@H](C)NC(=O)[C@@H]2C[C@@H](O)CN2C(=O)[C@@H](NC(=O)CCCCCCCCCCNCCCCONC(=O)c2ccc(F)c(F)c2Nc2ccc(I)cc2F)C(C)(C)C)cc1
GI50 (HT-29 [1]): 43 nM

CCCS(=O)(=O)Nc1ccc(F)c(C(=O)c2c[nH]c3ncc(-c4ccc(Cl)cc4)cc23)c1F [VEMURAFENIB]
GI50 (HT-29 [1]): 100 nM

O=C1CCC(N2C(=O)c3cccc(NCCCCCCNCCCONC(=O)c4ccc(F)c(F)c4Nc4ccc(I)cc4F)c3C2=O)C(=O)N1 (stereo not given)
GI50 (HT-29 [1]): 3800 nM

O=C1CCC(N2C(=O)c3ccc(NCCCCCCNCCCONC(=O)c4ccc(F)c(F)c4Nc4ccc(I)cc4F)cc3C2=O)C(=O)N1 (stereo not given)
GI50 (HT-29 [1]): 1100 nM

O=C1CCC(N2C(=O)c3ccc(NCCOCCOCCOCCOCCNCCCONC(=O)c4ccc(F)c(F)c4Nc4ccc(I)cc4F)cc3C2=O)C(=O)N1 (stereo not given)
GI50 (HT-29 [1]): 500 nM

FC(F)c1nc2ccccc2n1-c1nc(N2CCOCC2)nc(N2CCOCC2)n1 [ZSTK-474]
GI50 (HT-29 [1]): 300 nM

O=C1CCC(N2C(=O)c3ccc(NCCCCCNCCCONC(=O)c4ccc(F)c(F)c4Nc4ccc(I)cc4F)cc3C2=O)C(=O)N1 (stereo not given)
GI50 (HT-29 [1]): 500 nM

Cc1ncsc1-c1ccc([C@H](C)NC(=O)[C@@H]2C[C@@H](O)CN2C(=O)[C@@H](NC(=O)CCCCCCCCCCCNCCCONC(=O)c2ccc(F)c(F)c2Nc2ccc(I)cc2F)C(C)(C)C)cc1
GI50 (HT-29 [1]): 99 nM

Cc1ncsc1-c1ccc(CNC(=O)[C@@H]2C[C@@H](O)CN2C(=O)[C@@H](NC(=O)CCCCCCCCNCCCONC(=O)c2ccc(F)c(F)c2Nc2ccc(I)cc2F)C(C)(C)C)cc1
GI50 (HT-29 [1]): 600 nM

O=C1CCC(N2C(=O)c3cccc(NCCOCCOCCNCCCONC(=O)c4ccc(F)c(F)c4Nc4ccc(I)cc4F)c3C2=O)C(=O)N1 (stereo not given)
GI50 (HT-29 [1]): 1300 nM

O=C1CCC(N2C(=O)c3ccc(NCCOCCOCCNCCCONC(=O)c4ccc(F)c(F)c4Nc4ccc(I)cc4F)cc3C2=O)C(=O)N1 (stereo not given)
GI50 (HT-29 [1]): 1100 nM

O=C1CCC(N2C(=O)c3cccc(NCCOCCOCCOCCOCCOCCNCCCONC(=O)c4ccc(F)c(F)c4Nc4ccc(I)cc4F)c3C2=O)C(=O)N1 (stereo not given)
GI50 (HT-29 [1]): 600 nM

Cc1ncsc1-c1ccc(CNC(=O)[C@@H]2C[C@@H](O)CN2C(=O)[C@@H](NC(=O)CCCCCCNCCCONC(=O)c2ccc(F)c(F)c2Nc2ccc(I)cc2F)C(C)(C)C)cc1
GI50 (HT-29 [1]): 1400 nM

O=C1CCC(N2C(=O)c3ccc(NCCCCNCCCONC(=O)c4ccc(F)c(F)c4Nc4ccc(I)cc4F)cc3C2=O)C(=O)N1 (stereo not given)
GI50 (HT-29 [1]): 1000 nM

Cc1ncsc1-c1ccc(CNC(=O)[C@@H]2C[C@@H](O)CN2C(=O)[C@@H](NC(=O)CCOCCNCCCONC(=O)c2ccc(F)c(F)c2Nc2ccc(I)cc2F)C(C)(C)C)cc1
GI50 (HT-29 [1]): 4800 nM

Cc1ncsc1-c1ccc(CNC(=O)[C@@H]2C[C@@H](O)CN2C(=O)[C@@H](NC(=O)CCCCCCCCCNCCCONC(=O)c2ccc(F)c(F)c2Nc2ccc(I)cc2F)C(C)(C)C)cc1
GI50 (HT-29 [1]): 500 nM
